Key:
[1] = Antiproliferative activity against human PC3 cells assessed as inhibition of cell viability after 24 hrs by MTT assay; format: functional, cell-based; conditions: PC-3, 24 h
Procedure, shortened: (§1)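 Cells grown to 50–70% confluence (RWPE1 in K-SFM with pituitary extract and EGF; the other lines in RPMI 1640 with 10% FBS), 5% CO2, 37 °C. Treated for 24 h with DMSO vehicle, compounds, or cisplatin as positive control. MTT (5 mg/mL) added for 4 h, formazan dissolved in DMSO, absorbance read at 570 nm. Viability taken relative to untreated cells after blank subtraction, IC50 fitted from % viability, at least three experiments.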

[2] = Antiproliferative activity against human RWPE1 cells assessed as inhibition of cell viability after 24 hrs by MTT assay; format: cell-based; conditions: RWPE-1, 24 h; procedure, shortened: as §1
[3] = tested on: K562; assay: Antiproliferative activity against human K562 cells assessed as inhibition of cell viability after 24 hrs by MTT assay; format: functional, cell-based; conditions: K562, 24 h; procedure, shortened: as §1
[4] = tested on: NCI-H292; assay: Antiproliferative activity against human NCI-H292 cells assessed as inhibition of cell viability after 24 hrs by MTT assay; format: functional, cell-based; conditions: NCI-H292, 24 h; procedure, shortened: as §1
[5] = tested on: DU-145; assay: Antiproliferative activity against human DU145 cells assessed as inhibition of cell viability after 24 hrs by MTT assay; format: functional, cell-based; conditions: DU-145, 24 h; procedure, shortened: as §1
[6] = tested on: NCI-H446; assay: Antiproliferative activity against human NCI-H446 cells assessed as inhibition of cell viability after 24 hrs by MTT assay; format: functional, cell-based; conditions: NCI-H446, 24 h; procedure, shortened: as §1
[7] = tested on: A549; assay: Antiproliferative activity against human A549 cells assessed as inhibition of cell viability after 24 hrs by MTT assay; format: functional, cell-based; conditions: A549, 24 h; procedure, shortened: as §1
[8] = tested on: NCI-H1299; assay: Antiproliferative activity against human NCI-H1299 cells assessed as inhibition of cell viability after 24 hrs by MTT assay; format: functional, cell-based; conditions: NCI-H1299, 24 h; procedure, shortened: as §1
[9] = Antiproliferative activity against HBE cells assessed as inhibition of cell viability after 24 hrs by MTT assay; format: cell-based; conditions: Homo sapiens; procedure, shortened: as §1

Row | IC50 [3] [µM] | IC50 [4] [µM] | IC50 [5] [µM] | IC50 [6] [µM] | IC50 [7] [µM] | IC50 [8] [µM] | SMILES | IC50 [1] [µM] | IC50 [2] [µM] | IC50 [9] [µM]
1 | 34 | 10.7 | 18.9 | 16.7 | 21.5 | 21.9 | C=C[C@]1(C)CC[C@H]2[C@]3(C)CCCC(C)(C)[C@H]3[C@@H]3C[C@@]2(O1)C(=O)O3 | 20 | 26.4 | 53.2
2 | > 40 | 39.9 | > 40 | > 40 | > 40 | 27 | CC(C)[C@H]1CC[C@]2(C)C[C@]3(O)C(=CC(=O)[C@H]3C)[C@@H](C)CC[C@@H]12 [ANADENSIN] | > 40 | > 40 | > 40
